# The source made the active and inactive calls. No cut-off for these calls is given here.
# Assays:
# SK-BR-3 = assay: Antiproliferative activity against human SK-BR-3 cells; assay type: functional, cell-based
# In short: (§1)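 Antiproliferative assay in SkBr3 (Her2-overexpressing breast) and PC3-MM2 (androgen-independent prostate) cancer cells. IC50 in μM given as mean ± standard deviation of at least two separate experiments, each run in triplicate.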
# [1] = Antiproliferative activity against human PC3MM2 cells; assay type: functional, cell-based; in short: as §1
# [2] = target: T1, Heat shock protein HSP90 (Homo sapiens) (UniProt P07900+P08238); assay: Induction of HSP90-mediated HSF1 expression in human PC3MM2 cells at 10 uM after 24 hrs by Western blot analysis; assay type: cell-based
# In short: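 PC3-MM2 cells exposed to 10 μM of each compound for 24 h. HSF1 measured by Western blot relative to β-actin.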
# [3] = target: T1, Heat shock protein HSP90 (Homo sapiens); assay: Inhibition of Hsp90 in human PC3MM2 cells assessed as downregulation of Her2 at 100 uM after 24 hrs by Western blot analysis; assay type: cell-based
# [4] = target: T1, Heat shock protein HSP90 (Homo sapiens); assay: Inhibition of Hsp90 in human PC3MM2 cells assessed as downregulation of Akt at 100 uM after 24 hrs by Western blot analysis; assay type: cell-based
# [5] = target: T1, Heat shock protein HSP90 (Homo sapiens); assay: Inhibition of Hsp90 in human PC3MM2 cells assessed as downregulation of Raf1 at 100 uM after 24 hrs by Western blot analysis; assay type: cell-based
# Homo sapiens [6] = species: Homo sapiens; assay: Inhibition of Hsp90alpha/Aha1 interaction in human PC3MM2 cells assessed as remaining Hsp90alpha/Aha complex levels at 100 uM after 24 hrs by Western blot analysis (reference value: 98 to 100 %); assay type: cell-based
# Rattus norvegicus = species: Rattus norvegicus; assay: Neuroprotective activity in rat 50B11 cells assessed as maximal respiratory capacity at 5 uM after 24 hrs in presence of oligomycin/FCCP/rotenon/antimycin by extracellular flux analysis
# [7] = target: T1, Heat shock protein HSP90 (Homo sapiens); assay: Inhibition of Hsp90 in human PC3MM2 cells assessed as downregulation of Her2 at 0.5 to 3 times IC50 after 24 hrs by Western blot analysis; assay type: cell-based
# In short: (§2)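 PC3-MM2 cells treated 24 h at a high (3 × IC50) and a low (0.5 × IC50) concentration. Hsp90 client protein levels measured by Western blot with actin as loading control.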
# [8] = target: T1, Heat shock protein HSP90 (Homo sapiens); assay: Inhibition of Hsp90 in human PC3MM2 cells assessed as suppression of firefly luciferase rematuration at 0.02 to 20 uM incubated for 1 hr by luciferase reporter gene assay; assay type: cell-based
# In short: (§3)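 Hsp90-dependent refolding of thermally denatured firefly luciferase in PC3-MM2 cells. Compounds tested from 0.02 to 20 μM.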
# [9] = target: T1, Heat shock protein HSP90 (Homo sapiens); assay: Inhibition of Hsp90 in human PC3MM2 cells assessed as downregulation of Akt at 0.5 to 3 times IC50 after 24 hrs by Western blot analysis; assay type: cell-based; in short: as §2
# [10] = target: T1, Heat shock protein HSP90 (Homo sapiens); assay: Inhibition of Hsp90 in human PC3MM2 cells assessed as downregulation of Raf1 at 0.5 to 3 times IC50 after 24 hrs by Western blot analysis; assay type: cell-based; in short: as §2
# [11] = target: T1, Heat shock protein HSP90 (Homo sapiens); assay: Induction of Hsp90 in human PC3MM2 cells at 0.5 to 3 times IC50 after 24 hrs by Western blot analysis; assay type: cell-based; in short: as §2
# Homo sapiens [12] = species: Homo sapiens; assay: Inhibition of Hsp90alpha/Aha1 interaction in human PC3MM2 cells assessed as remaining Hsp90alpha/Aha complex levels at 50 uM after 24 hrs by Western blot analysis (reference value: 98 to 100 %); assay type: cell-based
# [13] = target: T1, Heat shock protein HSP90 (Homo sapiens); assay: Effect on Hsp90 in human PC3MM2 cells assessed as stimulation of firefly luciferase rematuration at 0.02 to 20 uM incubated for 1 hr by luciferase reporter gene assay; assay type: cell-based; in short: as §3
# Homo sapiens [14] = species: Homo sapiens; assay: Inhibition of Hsp90alpha/Aha1 interaction in human PC3MM2 cells assessed as remaining Hsp90alpha/Aha complex levels at 35 uM after 24 hrs by Western blot analysis (reference value: 98 to 100 %); assay type: cell-based
SMILES,IC50 (SK-BR-3),fold change (FC) [2],inhibition [3],inhibition [4],inhibition [5],Her2 downregulation (active/inactive call) [7],inhibition [8],Akt downregulation (active/not active) [9],Raf1 downregulation (active/not active) [10],Activity [11],Activity [13],IC50 [1],remaining Hsp90alpha/Aha1 complex level (Homo sapiens [6]),Activity (Rattus norvegicus),Activity (Homo sapiens [12]),Activity (Homo sapiens [14])
CO[C@@H]1[C@@H](O)[C@@H](O)[C@H](Oc2ccc3cc(NC(=O)C4CCC4)c(=O)oc3c2C)OC1(C)C,220 µM,4,inactive,inactive,inactive,–,–,–,–,–,–,284 µM,54%,Active,–,–
CCC(=O)Nc1cc2ccc(O[C@@H]3OC(C)(C)[C@H](OC)[C@@H](O)[C@H]3O)c(C)c2oc1=O,643 µM,1.2,inactive,inactive,inactive,–,inactive,–,–,–,Active,504 µM,86%,Active,–,–
CCCC(=O)Nc1cc2ccc(O[C@@H]3OC(C)(C)[C@H](OC)[C@@H](O)[C@H]3O)c(C)c2oc1=O,313 µM,1.1,inactive,inactive,inactive,–,inactive,–,–,–,Active,466 µM,100%,Active,–,–
CO[C@@H]1[C@@H](O)[C@@H](O)[C@H](Oc2ccc3cc(NC(C)=O)c(=O)oc3c2C)OC1(C)C,> 900 µM,2 to 3.7,–,–,–,–,inactive,–,–,–,Active,> 500 µM,68 to 70%,Active,–,–
CO[C@@H]1[C@@H](O)[C@@H](O)[C@H](Oc2ccc3cc(NC(=O)C4CC4)c(=O)oc3c2C)OC1(C)C,517 µM,3.7,inactive,inactive,inactive,–,–,–,–,–,–,> 500 µM,68%,Active,–,–

# Stronger by IC50 (SK-BR-3), values ahead:
IC50 (SK-BR-3),fold change (FC) [2],inhibition [3],inhibition [4],inhibition [5],Her2 downregulation (active/inactive call) [7],inhibition [8],Akt downregulation (active/not active) [9],Raf1 downregulation (active/not active) [10],Activity [11],Activity [13],SMILES,IC50 [1],remaining Hsp90alpha/Aha1 complex level (Homo sapiens [6]),Activity (Rattus norvegicus),Activity (Homo sapiens [12]),Activity (Homo sapiens [14])
84 µM,0.6,–,–,–,Active,Active,Active,Active,inactive,–,CCCCCC(=O)Nc1cc2ccc(O[C@@H]3OC(C)(C)[C@H](OC)[C@@H](O)[C@H]3O)c(C)c2oc1=O,53.7 µM,–,Active,46%,–
46.8 µM,1,–,–,–,Active,Active,Active,Active,inactive,–,CO[C@@H]1[C@@H](O)[C@@H](O)[C@H](Oc2ccc3cc(NC(=O)C4CCCCC4)c(=O)oc3c2C)OC1(C)C,54.6 µM,–,Active,22%,–
67 µM,2,–,–,–,Active,Active,Active,Active,inactive,–,CO[C@@H]1[C@@H](O)[C@@H](O)[C@H](Oc2ccc3cc(NC(=O)C4CCCC4)c(=O)oc3c2C)OC1(C)C,144 µM,27%,Active,–,–
58.3 µM,0.6,–,–,–,Active,Active,Active,Active,inactive,–,CCCCCCC(=O)Nc1cc2ccc(O[C@@H]3OC(C)(C)[C@H](OC)[C@@H](O)[C@H]3O)c(C)c2oc1=O,34.7 µM,–,Active,–,38%
118 µM,1.5,inactive,inactive,inactive,–,inactive,–,–,–,Active,CCCCC(=O)Nc1cc2ccc(O[C@@H]3OC(C)(C)[C@H](OC)[C@@H](O)[C@H]3O)c(C)c2oc1=O,317 µM,72%,Active,–,–

# Source: ChEMBL document CHEMBL4431379, “Diverging Novobiocin Anti-Cancer Activity from Neuroprotective Activity through Modification of the Amide Tail” (ACS Med Chem Lett, 2016)
